# An excerpt weighted towards active compounds, which were near 2.5% of everything screened.
# NTR1 ag – agonists of human neurotensin receptor NTR1; P30989; NTR1-U2OS beta-arrestin-GFP spot imaging, agonist mode; activation, % at 20 µM; 330,000 compounds, 0.17% hits; AID 493036;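 active = activation at or above 40% of the spot to cytoplasm intensity ratio, with at least 20 cells analyzed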;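 note: 0% = DMSO without peptide and 100% = 100 nM NTR1 peptide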
# Target sequence (P30989 whole entry, looked up): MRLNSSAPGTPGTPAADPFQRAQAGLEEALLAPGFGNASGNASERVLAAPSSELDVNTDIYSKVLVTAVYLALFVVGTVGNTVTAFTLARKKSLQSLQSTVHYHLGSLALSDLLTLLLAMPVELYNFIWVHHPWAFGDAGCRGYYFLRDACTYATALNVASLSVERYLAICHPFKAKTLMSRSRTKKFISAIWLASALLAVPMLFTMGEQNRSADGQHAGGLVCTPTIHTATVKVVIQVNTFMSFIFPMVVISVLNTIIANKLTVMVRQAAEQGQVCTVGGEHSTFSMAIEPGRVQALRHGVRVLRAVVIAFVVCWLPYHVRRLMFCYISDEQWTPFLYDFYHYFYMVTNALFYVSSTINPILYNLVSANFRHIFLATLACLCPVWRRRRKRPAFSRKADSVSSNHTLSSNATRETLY
# HGIII-sPLA2 inh – Inhibits HGIII-sPLA2 liposome hydrolysis, primary screen; Q9NZ20; QFRET BODIPY PC-A2 liposome hydrolysis, fluorescence; inhibition, % at 12.2 µM; 370,000 compounds, 0.56% hits; AID 743126;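 active = inhibition above mean plus 3 SD of compounds lying within the high and low control bounds, cut at about 19% in these data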;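 note: 0% = median of test compound wells and 100% = no enzyme DMSO wells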
# Granule exo inh – blocks lytic granule exocytosis; TALL-104 LAMP-1 surface exposure, flow cytometry; cells stimulated with thapsigargin and PMA; inhibition, % at 10 µM; 360,000 compounds, 0.66% hits;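 active = inhibition above about 55%, limit read from the data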
# A1 inh – inhibitors of the anti-apoptotic protein A1, read as caspase activation | MEF A1-2A-BIM cells, Caspase-Glo 3/7 luminescence, 3 h; percent of clofoctol response, vehicle zero | caspase activation, % (no concentration beside the values) | 330,000 compounds, 0.066% hits | AID 2462;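 active = over half of replicate activation scores above 10%, or exactly half above 10 with the replicate mean above 10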
# MC4R antag cAMP – antagonists of human melanocortin 4 receptor (MC4R) | P32245 | MC4R-expressing cells, MTII-stimulated cAMP, LANCE TR-FRET | inhibition, % at 6.5 µM | 360,000 compounds, 0.48% hits | AID 540295;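 active = inhibition above its plate's cutoff, the mean of tested wells on that plate plus 3 SD, cut at about 29% in these data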;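 note: 0% = Melanotan II alone and 100% = Melanotan II plus saturating MCL0020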
#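 Material: human MC4R-expressing U2OS cells. Probe or stimulus: Melanotan II challenge. Dosing: 6.5 µM single dose. Times: 30-min compound, 1-h challenge, 1-h detection, room temperature. Technique: TR-FRET with Eu-cAMP and labeled anti-cAMP, 671 nm. Replication: singlicate.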
# MC4R barr agon – human MC4R agonism via beta-arrestin; 360,000 compounds, 0.98% hits; AID 540308; U2OS MC4R beta-arrestin complementation, luminescence; percent of melanotan II response, DMSO zero; P32245; activation, % at 8.9 µM;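 active = activation above a per-plate cutoff, the mean activation of sample wells on that plate plus 3 SD, cut at about 8% in these data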
# MC4R barr ag – human MC4R beta-arrestin agonism confirmation | 2,400 compounds, 31% hits | activation, % at 8.9 µM | shares compounds with MC4R barr agon | U2OS MC4R beta-arrestin recruitment, luminescence; scaled DMSO 0%, Melanotan II 100%;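 active = mean activation across replicates above the hit cutoff set in the earlier primary screen, cut at about 8% in these data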
# MOR-DOR barr ag – counter-screen for MC4R agonists: agonists of mu-delta opioid heterodimer. shares compounds with MC4R barr agon. activation, % at 9.2 µM. AID 602194. U2OS PathHunter beta-arrestin, beta-gal luminescence; percent of deltorphin B response, DMSO zero. 2,400 compounds, 5.8% hits;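 active = mean activation across replicates exceeds the hit threshold derived in the earlier primary screen, cut at about 18% in these data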;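 note: 100% = deltorphin B at 0.9 µM final and 0% = DMSO alone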
# * hit, by the source's call; u = inconclusive; x = no result given.
SMILES,NTR1 ag,HGIII-sPLA2 inh,Granule exo inh,A1 inh,MC4R antag cAMP,MC4R barr agon,MC4R barr ag,MOR-DOR barr ag
CCc1c(-c2ccc(Cl)cc2)ncn1CCc1ccccc1OC,x,-2,x,x,x,x,x,x
COc1ccc(/C=N/NC(=S)Nc2cc(C(F)(F)F)ccc2Cl)cc1,1,1,-17,0,-8,24*,2,4
N#Cc1c(-c2ccccc2)c(C#N)c2nc3ccccc3n2c1N,8,-7,-1,0,8,11*,1,4
CC1CCN(C(=O)c2[nH]cnc2C(=O)NC2CCN(C(=O)OC(C)(C)C)CC2)CC1,-1,1,-8,0,5,-1,x,x
CCc1ccccc1NC(=O)CN(C)C(=O)COC(=O)c1ccco1,0,9,15,0,17,-2,x,x
O=C(NC1CC2CCCC(C1)N2C(=S)Nc1ccccc1Cl)C1CC1 (stereo unspecified),-1,4,10,0,6,-2,x,x
Cc1cccc(CN2CCSCCS2(=O)=O)c1,x,7,x,x,x,x,x,x
Cn1c2c(c(O)c(-c3ccccc3)c1=O)C(=O)CC(C)(C)C2,1,18,-1,1,-5,-1,x,x
CC(C)C[C@@H]1COc2cc(N3CCSCC3)ccc2S(=O)(=O)N1C,x,-3,x,x,x,x,x,x
CCCCC[C@H](C)N1C[C@H](COCc2ccccc2)Oc2cc(N3CCC[C@H]3COC)ccc2S1(=O)=O,x,-5,-4,x,x,x,x,x
COC(=O)C1=C(C)N(C)C(=NCc2ccccc2C(F)(F)F)NC1c1cccc(F)c1 (stereo unspecified),x,-13,x,x,x,x,x,x
O=C(CCc1ccccc1)NC(NC(=S)Nc1ccc(Br)cc1)C(Cl)(Cl)Cl (stereo unspecified),2,-1,0,1,21,13*,5,6
O=C(c1ccccc1)N1N=C(c2ccccc2)CC1c1ccccc1O (stereo unspecified),11,-37,9,-1,7,17*,11*,11
Cc1cc(N/N=C\c2ccccc2)nc(-c2ccccc2O)n1,24,-12,0,-1,-2,20*,2,6
Cc1ccc(NC(=O)Cn2nnc(-c3ccccc3F)n2)cc1C,x,5,x,x,x,x,x,x
CCOC(=O)C1Cc2ccccc2C(=O)O1 (stereo unspecified),-1,6,6,0,18,0,x,x
Cc1ccc(NC(=O)CN(C)C(=O)c2sc3cc(Cl)ccc3c2Cl)cc1,1,0,1,1,1,10*,2,6
COC(=O)c1c(NC(=O)Nc2ccc(Cl)cc2)sc(C)c1C,-5,9,1,0,0,10*,2,9
O=C(N/N=C/c1ccccc1)c1ccc(OCc2ccccc2)cc1,3,2,-9,-1,0,12*,3,4
C#CCn1c(=NC(=O)c2ccc(Cl)s2)sc2cccc(OC)c21,9,6,-14,0,9,15*,6,2
COc1ccc(NC(=O)CN2C(=O)NC(C)(c3ccc4c(c3)OCCO4)C2=O)cc1S(N)(=O)=O (stereo unspecified),2,-6,1,-1,8,0,x,x
Clc1cccc(-c2nc3nc4ccccc4nc3n2Cc2ccccc2)c1,7,3,1,0,7,24*,1,5
CCCOc1ccc(C(=O)c2ccccc2C(=O)O)cc1OCCC,1,-6,-3,0,7,2,x,x
O=C(NC1CCCCN(Cc2cccc(Cl)c2)C1=O)c1cccc(F)c1 (stereo unspecified),x,8,x,x,x,x,x,x
Cc1ccc(-c2cc(C(=O)OCC(=O)Nc3cc(C)on3)c3ccccc3n2)c(C)c1,9,9,-1,1,19,12*,4,6
SMILES,NTR1 ag,HGIII-sPLA2 inh,Granule exo inh,A1 inh,MC4R antag cAMP,MC4R barr agon,MC4R barr ag,MOR-DOR barr ag
C=CCN1C[C@H](COC(=O)c2cccc(OC)c2)Oc2cccc(F)c2S1(=O)=O,x,4,x,x,x,x,x,x
COc1cc2c(-c3ccccc3)c(C)oc2cc1/C=N/NC(N)=S,3,10,1,6.7*,23,16*,8.7*,10
COc1ccccc1OCC(=O)Nc1ccc(NC(=O)COc2ccccc2OC)cc1,2,10,38,0,-2,18*,23*,17
O=C(NC(=S)Nc1cccc(NC(=O)c2ccccc2Cl)c1)c1cccs1,6,6,8,0,1,14*,1,1
CCOc1cc(/C=N/NC(=O)CSc2nnc(C)s2)ccc1OCc1ccccc1Cl,5,-4,2,u,13,11*,5,7
CN(C)C(CNC(=O)c1cc(S(=O)(=O)N(C)c2ccccc2)ccc1Cl)c1ccccc1 (stereo unspecified),0,-10,4,0,-3,-1,x,x
COC(=O)c1c(NC(=O)CSc2ncnc3ccccc23)sc(C)c1C,36,0,-11,0,-4,15*,2,2
O=C(CCc1nc(-c2ccc(Cl)cc2)no1)NC1CCCCC1,1,0,3,1,1,2,x,x
Cc1cc(C(C)(C)CC(C)(C)C)ccc1OCCOCC[N+](C)(C)Cc1ccccc1,20,-7,12,1,11,25*,37*,29*
O=C(Cc1ccccc1)NCCC1=CCCCC1,-2,-1,-11,0,0,-2,x,x
Oc1ccc(CNc2ccc(C(F)(F)F)cc2F)c2cccnc12,x,9,x,x,x,x,x,x
Cc1ccc(CNC(=O)O[C@H]2CC[C@@]34CCCN3C(=O)CCC[C@H]4C2)o1,x,2,x,x,x,x,x,x
CC(C)(C)c1nn(-c2ccccc2)c2[nH]c(=O)c(CNCc3ccc4c(c3)OCO4)cc12,4,-11,1,0,6,16*,14*,10
Cc1cc(C)c2cc(C(=O)N3CCN(c4ncccc4C(F)(F)F)CC3)[nH]c2c1,6,-12,-23,1,6,12*,1,4
COc1ccc(C)cc1NC(=O)COC(=O)c1ccc2c(c1)OCO2,4,9,-1,-1,3,13*,-4,3
Cc1ccccc1OCC(=O)Nc1ccc2c(c1)C(=O)c1ccccc1C2=O,7,5,-3,-1,2,22*,8.9*,4
